Results published in ChEMBL document CHEMBL2163267, “Novel N-linked aminopiperidine inhibitors of bacterial topoisomerase type II with reduced pK(a): antibacterial agents with an improved safety profile” (J Med Chem, 2012).
In brackets after ≈: the same amount, converted by molar mass.

How the values were obtained:
[1] = biological target: T1, Voltage-gated inwardly rectifying potassium channel KCNH2 (Homo sapiens, UniProt Q12809); assay: Inhibition of human ERG by Ionworks assay
[2] = Dissociation constant, pKa of the compound by pH metric assay; assay type: physicochemical
Procedure, shortened: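 pH-metric titration on an automated titrator, run in triplicate. Accuracy about 0.02 log units.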

[3] = Octanol-phosphate buffer partition coefficient, log D of the compound at pH 7.4 by shake flask method; assay type: physicochemical
Procedure, shortened: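 Shake-flask partition between n-octanol and 10 mM phosphate buffer at pH 7.4. Shaken 1 h at 1200 rpm to reach equilibrium. Phases analysed by LC/UV, with MS for mass confirmation.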

[4] = Inhibition of Escherichia coli DNA topoisomerase 4 subunit ParC/DNA topoisomerase 4 subunit ParE ATPase activity after 24 hrs by malachite green staining-based colorimetric assay
[5] = Fraction unbound in human plasma at 10 uM by equilibrium dialysis method; assay type: ADME, cell-free
Procedure, shortened: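 Equilibrium dialysis. Compound at 10 μM in the plasma (donor) chamber against phosphate buffer, rotated at 37 °C for 16 h. Drug in the plasma and buffer samples quantified by LC-MS/MS after methanol protein precipitation with internal standard. Standard curve 10 nM to 10 μM.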

Escherichia coli = assay: Antibacterial activity against Escherichia coli W3110 after 18 to 24 hrs by CLSI broth microdilution method; assay type: functional
Pseudomonas aeruginosa = assay: Antibacterial activity against Pseudomonas aeruginosa PAO1 after 18 to 24 hrs by CLSI broth microdilution method; assay type: functional
Staphylococcus aureus [6] = assay: Antibacterial activity against methicillin-susceptible Staphylococcus aureus after 18 to 24 hrs by CLSI broth microdilution method; assay type: functional
Streptococcus pneumoniae = assay: Antibacterial activity against penicillin-susceptible Streptococcus pneumoniae D39 after 18 to 24 hrs by CLSI broth microdilution method; assay type: functional
[7] = biological target: T1, Voltage-gated inwardly rectifying potassium channel KCNH2; assay: Displacement of [3H]-astemizole from human ERG expressed in HEK293 cells after 60 mins by liquid scintillation counter; assay type: cell-based
Staphylococcus aureus [8] = assay: Antibacterial activity against linezolid-resistant Staphylococcus aureus ARC 3583 after 18 to 24 hrs by CLSI broth microdilution method; assay type: functional
Procedure, shortened: (§1)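 CLSI broth microdilution in Mueller Hinton Broth 2. Inocula prepared from blood agar plates grown at 35 °C for 18–24 h. Compound in DMSO, 2% DMSO final, 11 doubling dilutions from 64 to 0.06 μg/mL. Plates read at 620 nm.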

Staphylococcus aureus [9] = assay: Antibacterial activity against vancomycin-resistant Staphylococcus aureus ARC 3186 after 18 to 24 hrs by CLSI broth microdilution method; assay type: functional; procedure, shortened: as §1

T1 sequence (Q12809 whole entry): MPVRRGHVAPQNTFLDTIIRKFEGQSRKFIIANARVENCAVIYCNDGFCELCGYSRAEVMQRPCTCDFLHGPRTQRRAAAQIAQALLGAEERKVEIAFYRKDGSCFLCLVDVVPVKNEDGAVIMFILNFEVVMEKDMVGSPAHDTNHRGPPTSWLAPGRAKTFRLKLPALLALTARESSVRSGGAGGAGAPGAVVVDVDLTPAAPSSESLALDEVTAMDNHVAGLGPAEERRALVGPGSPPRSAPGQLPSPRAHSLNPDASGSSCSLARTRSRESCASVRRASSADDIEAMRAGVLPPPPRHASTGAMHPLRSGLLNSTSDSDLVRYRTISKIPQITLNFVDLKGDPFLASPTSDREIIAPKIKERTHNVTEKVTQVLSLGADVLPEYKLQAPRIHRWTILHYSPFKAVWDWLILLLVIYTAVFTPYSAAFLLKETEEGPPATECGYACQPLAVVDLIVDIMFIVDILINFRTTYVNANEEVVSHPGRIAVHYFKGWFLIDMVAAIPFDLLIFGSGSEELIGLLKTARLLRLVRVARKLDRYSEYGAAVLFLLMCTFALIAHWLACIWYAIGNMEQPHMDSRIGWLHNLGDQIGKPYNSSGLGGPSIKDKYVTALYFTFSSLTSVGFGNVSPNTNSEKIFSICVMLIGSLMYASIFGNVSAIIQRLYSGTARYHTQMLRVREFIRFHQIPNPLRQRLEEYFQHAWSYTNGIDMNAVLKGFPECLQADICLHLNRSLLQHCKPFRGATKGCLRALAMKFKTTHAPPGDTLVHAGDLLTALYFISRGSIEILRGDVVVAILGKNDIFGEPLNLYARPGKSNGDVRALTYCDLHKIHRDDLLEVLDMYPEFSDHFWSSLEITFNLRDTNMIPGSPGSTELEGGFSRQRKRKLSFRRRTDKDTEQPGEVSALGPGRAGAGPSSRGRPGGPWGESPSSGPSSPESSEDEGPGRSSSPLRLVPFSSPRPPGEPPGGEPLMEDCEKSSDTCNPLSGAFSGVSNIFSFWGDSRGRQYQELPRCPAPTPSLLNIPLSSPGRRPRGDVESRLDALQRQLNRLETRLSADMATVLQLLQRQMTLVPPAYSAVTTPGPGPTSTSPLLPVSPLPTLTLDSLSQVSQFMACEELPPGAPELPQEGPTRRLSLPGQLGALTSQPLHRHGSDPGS

Row | SMILES | IC50 [1] [µM] | pKa [2] | logD [3] | IC50 [4] [µM] | fraction unbound at 10 µM [5] | MIC (Escherichia coli) [µg/mL] | MIC (Pseudomonas aeruginosa) [µg/mL] | MIC (Staphylococcus aureus [6]) [µg/mL] | MIC (Streptococcus pneumoniae) [µg/mL] | IC50 [7] [µM] | MIC (Staphylococcus aureus [8]) [µg/mL] | MIC (Staphylococcus aureus [9]) [µg/mL]
1 | N#Cc1ccc2ccc(=O)n(CCN3CC[C@H](NCc4cc5c(cn4)OCCO5)[C@H](O)C3)c2c1 | 156 | 8 | 0.46 | 0.025 | 0.19 | 1 (≈ 2.17 µM) | > 8 | 0.06 (≈ 0.13 µM) |  |  |  | 
2 | CO[C@H]1CN(CCn2c(=O)ccc3ccc(C#N)cc32)CC[C@H]1NCc1cc2c(cn1)OCCO2 | 174 | 7.99 | 0.63 | 0.055 | 0.54 | 4 (≈ 8.41 µM) | > 8 | 0.13 (≈ 0.273 µM) | 0.13 (≈ 0.273 µM) |  |  | 
3 | COc1ccc2ncc(=O)n(CCN3CC[C@@H](NCc4cc5c(cn4)OCCO5)[C@@H](OC)C3)c2c1 | 75 | 8.01 | 0.9 | 0.076 | 0.33 | 4 (≈ 8.31 µM) | > 8 | 0.06 (≈ 0.125 µM) | 0.13 (≈ 0.27 µM) |  |  | 
4 | COc1ccc2ncc(=O)n(CCN3CC[C@@H](NCc4ccc5c(n4)NC(=O)CO5)[C@@H](OC)C3)c2c1 | 88 | 8.17 |  | 0.076 | 0.28 | 1 (≈ 2.02 µM) | 4 (≈ 8.09 µM) | 0.06 (≈ 0.121 µM) | 0.25 (≈ 0.506 µM) |  |  | 
5 | N#Cc1ccc2ccc(=O)n(CCN3CC[C@@H](NCc4cc5c(cn4)OCCO5)[C@@H](F)C3)c2c1 | 199 |  | 0.97 | 0.06 | 0.2 | 4 (≈ 8.63 µM) | > 8 | 0.13 (≈ 0.28 µM) | 0.13 (≈ 0.28 µM) | > 200 |  | 
6 | CO[C@H]1CN(CCn2c(=O)ccc3ccc(C#N)cc32)CC[C@@H]1NCc1cc2c(cn1)OCCO2 (single isomer, unassigned; enantiomer 1) | 176 | 7.25 | 1.07 | 0.096 | 0.13 | 8 (≈ 16.8 µM) | > 8 | 0.25 (≈ 0.526 µM) | 0.5 (≈ 1.05 µM) |  |  | 
7 | COc1ccc2ncc(=O)n(CCN3CC[C@H](NCc4cc5c(cn4)OCCO5)[C@@H](OC)C3)c2c1 (single isomer, unassigned; enantiomer 1) | 93 | 7 | 1.27 | 0.113 | 0.11 | 8 (≈ 16.6 µM) | > 8 | 0.25 (≈ 0.519 µM) | 0.25 (≈ 0.519 µM) |  |  | 
8 | COc1ccc2ncc(=O)n(CCN3CC[C@@H](NCc4ccc5c(n4)NC(=O)CO5)[C@H](OC)C3)c2c1 (single isomer, unassigned; enantiomer 1) | 27 | 7.45 |  | 0.045 | 0.18 | 1 (≈ 2.02 µM) | 8 (≈ 16.2 µM) | 0.03 (≈ 0.0607 µM) | 0.13 (≈ 0.263 µM) |  |  | 
9 | N#Cc1ccc2ccc(=O)n(CCN3CC[C@H](NCc4cc5c(cn4)OCCO5)[C@@H](F)C3)c2c1 (single isomer, unassigned; enantiomer B) | 122 | 6.66 | 1.53 | 0.016 | 0.09 | 8 (≈ 17.3 µM) | > 8 | 0.13 (≈ 0.28 µM) | 0.25 (≈ 0.539 µM) | 57 |  | 
10 | CC(=O)NC[C@H]1CN(c2ccc(N3CCOCC3)c(F)c2)C(=O)O1 [LINEZOLID] |  |  |  |  |  |  |  |  |  |  | 16 (≈ 47.4 µM) | 1 (≈ 2.96 µM)
11 | CN[C@H](CC(C)C)C(=O)N[C@H]1C(=O)N[C@@H](CC(N)=O)C(=O)N[C@H]2C(=O)N[C@H]3C(=O)N[C@H](C(=O)N[C@H](C(=O)O)c4cc(O)cc(O)c4-c4cc3ccc4O)[C@H](O)c3ccc(c(Cl)c3)Oc3cc2cc(c3O[C@@H]2O[C@H](CO)[C@@H](O)[C@H](O)[C@H]2O[C@H]2C[C@](C)(N)[C@H](O)[C@H](C)O2)Oc2ccc(cc2Cl)[C@H]1O [VANCOMYCIN] |  |  |  |  |  |  |  |  |  |  |  | > 64
